What all share (assay type): functional, cell-based
In experiment [1] the test system is NCI-H417. Put plainly: Cytotoxicity against N 417 human lung cancer cell line. In a few lines: (§1)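 SCLC floating cultures, grown in RPMI 1640 at 37 °C under 5% CO2, disaggregated by gentle pipetting, collected by sedimentation, and plated at 8000 cells/well. Drug (DMSO, then BSA and phosphate buffer dilutions) applied for 1 h, then centrifuged and washed twice with RPMI 1640. After 4 days at 37 °C, MTT was added for 4 h and formazan in DMSO read at 540 nm. IC50 is 50% growth inhibition.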

Experiment [2] deals with NCI-H460. Put plainly: Cytotoxicity against H 460 human lung cancer cell line. In a few lines: (§2)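 Non-SCLC adherent cells, grown in RPMI 1640 at 37 °C under 5% CO2, trypsinized, resuspended in RPMI-1640/2% FBS, and plated at 2500 cells/well. Drug (DMSO, then BSA and phosphate buffer dilutions) applied for 1 h, then centrifuged and washed twice. Cells were kept 4 days at 37 °C, given MTT for 4 h, formazan dissolved in DMSO, and read at 540 nm. IC50 is the concentration giving 50% growth inhibition.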

For experiment [3], the system named is NCI-H69. Put plainly: Cytotoxicity against H69 human lung cancer cell line. The procedure, abridged:
as §1

Experiment [4] relates to NCI-H358. Put plainly: Cytotoxicity against H 358 human lung cancer cell line. The procedure, abridged:
as §2

In experiment [5] the test system is NCI-H417. Put plainly: Compound was evaluated for inhibitory activity against N 417 human lung cancer cell line. The procedure, abridged: as §1
For experiment [6], the system named is NCI-H358. Put plainly: Compound was evaluated for inhibitory activity against H 358 human lung cancer cell line. The procedure, abridged:
as §2

For experiment [7], the system named is NCI-H460. Put plainly: Compound was evaluated for inhibitory activity against H 460 human lung cancer cell line. The procedure, abridged:
as §2

Experiment [8] concerns NCI-H69. Put plainly: Compound was evaluated for inhibitory activity against H69 human lung cancer cell line. The procedure, abridged:
as §1

This passage reports IC50 results from ChEMBL document CHEMBL1125566, “N-methylcarbamate derivatives of ellipticine and olivacine with cytotoxic activity against four human lung cancer cell lines” (J Med Chem, 1992).

For orientation: IC50 means the midpoint of a concentration-inhibition curve. Low readings indicate higher potency, high ones lower potency.

Some results are limits rather than exact numbers.

As for `CNC(=O)OCc1c2ccncc2c(C)c2c1[nH]c1ccc(OC)cc12`, the IC50 stood at 90 nM in the experiment on NCI-H417 [1], 60 nM in the experiment with NCI-H460 [2], 220 nM with NCI-H69 [3] and 100 nM with NCI-H358 [4].
For `Cc1c2cnccc2c(CO)c2[nH]c3ccc(O)cc3c12`, the IC50 in the experiment on NCI-H417 [1] came to 1800 nM; with NCI-H460 [2], 950 nM; in the experiment on NCI-H69 [3] it was 1600 nM; in the experiment on NCI-H358 [4], 1500 nM.
As for `COc1ccc2[nH]c3c(C)c4ccnc(C=O)c4cc3c2c1`, the IC50 in the experiment on NCI-H417 [5] amounted to 900 nM; in the experiment on NCI-H358 [6], 1500 nM; in the experiment with NCI-H460 [7] it was 1800 nM; with NCI-H69 [8] it was 1800 nM.
Take `CNC(=O)OCc1nccc2c(C)c3[nH]c4ccc(OC)cc4c3cc12`: the IC50 in the experiment on NCI-H417 [1] was 100 nM; with NCI-H460 [2], 70 nM; in the experiment with NCI-H69 [3] it was 140 nM; in the experiment with NCI-H358 [4], 110 nM.
On to `CNC(=O)OCc1c2cnccc2c(C)c2[nH]c3ccc(OC)cc3c12`, for which the half-maximal inhibitory concentration (IC50) with NCI-H417 [1] was determined as 40 nM; in the experiment on NCI-H460 [2], 20 nM; in the experiment with NCI-H69 [3], 170 nM; in the experiment on NCI-H358 [4], 90 nM.
Consider `COc1ccc2[nH]c3c(C)c4ccnc(CO)c4cc3c2c1`, for which the IC50 in the experiment on NCI-H417 [1] was 1300 nM; with NCI-H460 [2] it was 1900 nM; in the experiment with NCI-H69 [3] it was 1300 nM; with NCI-H358 [4], 1300 nM.
As for `COc1ccc2[nH]c3c(C)c4ccnc(COC(C)=O)c4cc3c2c1`, the IC50 was found to be 2800 nM with NCI-H417 [1], 1700 nM in the experiment on NCI-H460 [2], 1400 nM in the experiment with NCI-H69 [3] and 2000 nM with NCI-H358 [4].
For the compound `CNC(=O)OCc1c2ccncc2c(C)c2c1[nH]c1ccccc12`, the IC50 in the experiment on NCI-H417 [1] was determined as 330 nM; with NCI-H460 [2], 170 nM; in the experiment with NCI-H69 [3], 860 nM; in the experiment on NCI-H358 [4] it was 190 nM.
For `Cc1c2ccncc2c(C)c2c1[nH]c1ccc(O)cc12`, the IC50 amounted to 3500 nM in the experiment on NCI-H417 [1], 2800 nM in the experiment on NCI-H460 [2], 1700 nM in the experiment with NCI-H69 [3] and 5800 nM in the experiment on NCI-H358 [4].
Take `Cc1nccc2c(C)c3[nH]c4ccccc4c3cc12`: the IC50 with NCI-H417 [5] turned out to be 3400 nM; in the experiment with NCI-H358 [6], 2300 nM; in the experiment on NCI-H460 [7] it was 1800 nM; with NCI-H69 [8], 1700 nM.
The corresponding values for `COc1ccc2[nH]c3c(C)c4ccnc(C)c4cc3c2c1` are 1800 nM, 2100 nM, 2100 nM and 1200 nM.
For `COc1cccc2c1C(=O)c1c(O)c3c(c(O)c1C2=O)C[C@@](O)(C(=O)CO)C[C@@H]3O[C@H]1C[C@H](N)[C@H](O)[C@H](C)O1` [DOXORUBICIN], in that order: 230 nM, 620 nM, 230 nM and 870 nM.
As for `Cc1c2ccncc2c(C)c2c1[nH]c1ccccc12` [ELLIPTECINE], the IC50 stood at 870 nM in the experiment with NCI-H417 [5], 200 nM in the experiment on NCI-H358 [6], 510 nM in the experiment with NCI-H460 [7] and 1800 nM in the experiment with NCI-H69 [8].
In the case of `Cc1c2cc[n+](C)cc2c(C)c2c1[nH]c1ccc(O)cc12` [ELLIPTINIUM], the IC50 in the experiment on NCI-H417 [5], in the experiment with NCI-H358 [6], in the experiment on NCI-H460 [7] and with NCI-H69 [8] was > 48000 nM in each case.
